Experimental findings from ChEMBL document CHEMBL2057132, “Structure-activity relationship of 2,2-dimethyl-2H-chromene based arylsulfonamide analogs of 3,4-dimethoxy-N-[(2,2-dimethyl-2H-chromen-6-yl)methyl]-N-phenylbenzenesulfonamide, a novel small molecule hypoxia inducible factor-1 (HIF-1) pathway inhibitor and anti-cancer agent” (Bioorg Med Chem, 2012) are described below.

The target of series [1] is T1, Hypoxia inducible factors; HIF-1-alpha, HIF-2-alpha (Homo sapiens, UniProt Q16665+Q99814). Nature of the series: Inhibition of HIF1 transcriptional activity in human LN229 cells expressing VEGF-HRE-V6R and coexpressing luciferase, lac Z gene incubated for 1 hr in normoxia condition followed by 24 hrs in hypoxia condition by reporter gene assay. The series is classed as cell-based. The method in brief:
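LN229 glioblastoma cells stably carrying a 6×VEGF-HRE bidirectional luciferase/lacZ reporter, 3 × 10^4 per well, grown 24 h normoxic in DMEM/10% FBS. Compound (serial dilutions in medium, 1% DMSO) added, 1 h normoxia, then 24 h at 1% O2, 37 °C. Lysate luciferase read by luminometer, as percent of untreated hypoxic cells. Triplicates, two independent experiments.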
In general terms: In a reporter assay the amount or activity of a reporter protein is the signal.

The nature of series [2]: Downregulation of HIF1alpha protein level in human LN229 cells expressing VEGF-HRE-V6R at 10 uM incubated for 1 hr in normoxia condition followed by 24 hrs in hypoxia condition by Western blot analysis relative to control. To be noted: LN-229. In kind it is functional, cell-based. The method in brief:
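LN229-V6R cells (2 × 10^5 per 35 mm dish) grown 24 h under normoxia. Compounds given at 10 μM in medium with 1% DMSO, 1 h normoxia, then 24 h hypoxia (1% O2) at 37 °C. SDS lysis, 12.5% gel, nitrocellulose, anti-HIF-1α and β-actin blots, ECL. Densitometry as percent of untreated hypoxic control, normalized to β-actin.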
A general note: A western blot detects proteins with antibodies after separation by electrophoresis.

A short description of series [3]: Aqueous solubility of the compound at pH 7.4. In kind it is physicochemical.
The target of series [4] is T1, Hypoxia inducible factors; HIF-1-alpha, HIF-2-alpha. The series is described as follows: Inhibition of HIF1 transcriptional activity in human LN229 cells expressing VEGF-HRE-V6R and coexpressing lac Z gene at 10 uM incubated for 1 hr in normoxia condition followed by 24 hrs in hypoxia condition by luciferase reporter gene assay relative to control; values are per cent of control.

Molecules are shown by their SMILES. Calls of active or inactive are those of the source. No cut-off for these calls is given here. Some results are limits rather than exact numbers.

In the case of `CC1(C)C=Cc2cc(CN(c3ccc(F)cc3)S(=O)(=O)c3ccc(F)cc3)ccc2O1`, in series [1], the IC50 is 6.6 µM and the inhibition entry is “Dose-dependent effect”.
With `CC1(C)C=Cc2cc(CN(c3ccccc3)S(=O)(=O)c3ccc(F)cc3)ccc2O1`, in series [1], the IC50 turned out to be 4.8 µM and the inhibition entry is “Dose-dependent effect”.
As for `CC1(C)C=Cc2cc(CN(c3ccc(F)cc3)S(=O)(=O)c3cc(Cl)ccc3Cl)ccc2O1`, in series [1], the IC50 was found to be 8 µM and the inhibition entry is “Dose-dependent effect”.
As for `CC1(C)C=Cc2cc(CN(c3ccc(F)cc3)S(=O)(=O)c3ccc([N+](=O)[O-])cc3)ccc2O1`, in series [1], the IC50 is 4.8 µM and the inhibition entry was “Dose-dependent effect”.
Taken in the same sequence, the figures for `CC1(C)C=Cc2cc(CN(c3ccc(F)cc3)S(=O)(=O)c3ccccc3)ccc2O1` were 7.2 µM and “Dose-dependent effect”.
With `CC1(C)C=Cc2cc(CN(c3ccccc3)S(=O)(=O)c3ccc([N+](=O)[O-])cc3)ccc2O1`, in series [1], the IC50 stood at 4.2 µM and the inhibition entry is “Dose-dependent effect”.
`CC(C)N(Cc1ccc2c(c1)C=CC(C)(C)O2)S(=O)(=O)c1ccc(F)cc1`: in series [1], the IC50 was 3.8 µM and the inhibition result was “Dose-dependent effect”. Further, in series [2], the result was inactive.
Turning to `CC(C)N(Cc1ccc2c(c1)C=CC(C)(C)O2)S(=O)(=O)c1ccc([N+](=O)[O-])cc1`, in series [1], the IC50 worked out at 3 µM and the inhibition entry is “Dose-dependent effect”.
Turning to `COc1ccc(S(=O)(=O)N(Cc2ccc3c(c2)C=CC(C)(C)O3)c2ccccc2)cc1OC`, the solubility in series [3] is under 15 µg/mL. Also, in series [1], the IC50 is 1.6 µM and the inhibition result is “Dose-dependent effect”. In addition, in series [4], the residual activity is under 5%. In series [2], the outcome was inactive.
Consider `CC1(C)C=Cc2cc(CN(c3ccccc3)S(=O)(=O)c3cc(Cl)ccc3Cl)ccc2O1`, for which, in series [1], the IC50 was 3.3 µM and the inhibition entry is “Dose-dependent effect”.
For the compound `CC(C)N(Cc1ccc2c(c1)C=CC(C)(C)O2)S(=O)(=O)c1cc(Cl)ccc1Cl`, in series [1], the IC50 came out at 16.8 µM and the inhibition entry is “Dose-dependent effect”.
Take `COc1ccc(S(=O)(=O)N(Cc2ccc3c(c2)C=CC(C)(C)O3)c2ccc(F)cc2)cc1OC`: in series [1], the IC50 stood at 3.2 µM and the inhibition result is “Dose-dependent effect”. The compound further displayed a residual activity in series [4] of under 5%. For the same compound, the result in series [2] was inactive.
Regarding `CC(C)N(Cc1ccc2c(c1)C=CC(C)(C)O2)S(=O)(=O)c1ccccc1`, in series [1], the IC50 is 2.2 µM and the inhibition entry was “Dose-dependent effect”.
As to `CC1(C)C=Cc2cc(CN(c3ccccc3)S(=O)(=O)c3ccccc3)ccc2O1`, in series [1], the IC50 turned out to be 2.7 µM and the inhibition entry was “Dose-dependent effect”.
With `COc1ccc(S(=O)(=O)N(Cc2ccc3c(c2)C=CC(C)(C)O3)C(C)C)cc1OC`, in series [1], the half-maximal inhibitory concentration (IC50) was determined as 1.5 µM and the inhibition entry was “Dose-dependent effect”. For the same compound, in series [4], the residual activity was under 5%. In series [2], this compound showed an Activity of 30%.

For orientation: IC50 means the midpoint of a concentration-inhibition curve. Usually solubility stands for the concentration that dissolves in the medium under given conditions. Low readings indicate a poorly soluble substance, high ones a readily soluble substance.
